Measurements as given in ChEMBL document CHEMBL1136983, “Synthesis, cleavage, and antifungal activity of a number of novel, water-soluble ester prodrugs of antifungal triazole CS-758” (Bioorg Med Chem Lett, 2009).
Values belong to the compound of their own block, whether it stands above or below them. Active and inactive are the calls of the source. The rule behind the calls is not given here.

Tests used:
[1] = Solubility in water; format: physicochemical
Rattus norvegicus = assay: Half life in rat assessed as CS-758 elimination at 2 mg/kg, iv; format: ADME, organism-based; parameters: dose 2 mg/kg, route intravenous; conditions: in vivo
How it was run: (§1)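 Rats received a single iv dose of prodrug at 2 mg/kg, and plasma CS-758 was followed over time (average of three rats). Bioavailability (%) = AUC of CS-758 after iv prodrug / AUC of CS-758 after iv CS-758 dissolved in polyethylene glycol solution × 100.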

Candida albicans = assay: Antifungal activity against Candida albicans SANK 51486 infected in mouse at 0.2 to 20 mg/kg, iv administered 2 hrs post infection measured after 24 hrs; format: functional, organism-based
How it was run: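 Mouse systemic Candida albicans infection, challenge 4.2 × 10⁵ CFU/mouse. Single dose 2 h after challenge, at 0.2, 2 or 20 mg/kg, vehicle controls. Kidney viable cell counts taken at 24 h. Mean + S.E., n = 8 per group, significance at p<0.05 and p<0.001.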

Liver microsomes [2] = assay: Metabolic stability in human liver microsomes assessed as formation of (2R,3R)-3-((2R,5r)-2-((1E,3E)-4-(4-cyano-2-fluorophenyl)buta-1,3-dienyl)-1,3-dioxan-5-ylthio)-2-(2,4-difluorophenyl)-1-(1H-1,2,4-triazol-1-yl)butan-2-yl 2-hydroxyacetate after 30 mins; format: ADME, Microsome; conditions: 0.5 h
Liver microsomes [3] = assay: Metabolic stability in human liver microsomes assessed as formation of (2R,3R)-3-((2R,5r)-2-((1E,3E)-4-(4-cyano-2-fluorophenyl)buta-1,3-dienyl)-1,3-dioxan-5-ylthio)-2-(2,4-difluorophenyl)-1-(1H-1,2,4-triazol-1-yl)butan-2-yl 2-hydroxyacetate after 120 mins; format: ADME, Microsome; conditions: 2 h
[4] = Cmax in rat at 2 mg/kg, iv; format: ADME, organism-based; parameters: dose 2 mg/kg, route intravenous; conditions: in vivo; how it was run: as §1
[5] = Bioavailability in rat at 2 mg/kg, iv; format: ADME, organism-based; conditions: in vivo; how it was run: as §1

solubility [1]: > 30000 µg/mL
t1/2 (Rattus norvegicus): 5.7 h
SMILES: C[C@@H](S[C@H]1CO[C@H](/C=C/C=C/c2ccc(C#N)cc2F)OC1)[C@@](Cn1cncn1)(OP(=O)([O-])O)c1ccc(F)cc1F.[Na+]
Activity (Candida albicans): Active

solubility [1]: < 1000 µg/mL
SMILES: C[C@@H](S[C@H]1CO[C@H](/C=C/C=C/c2ccc(C#N)cc2F)OC1)[C@@](Cn1cncn1)(OC(=O)CN(C)C)c1ccc(F)cc1F

Activity (Liver microsomes [2]): Active
solubility [1]: > 10000 µg/mL
Activity (Liver microsomes [3]): Active
SMILES: C[C@@H](S[C@H]1CO[C@H](/C=C/C=C/c2ccc(C#N)cc2F)OC1)[C@@](Cn1cncn1)(OC(=O)COP(=O)([O-])O)c1ccc(F)cc1F.[Na+]

Cmax [4]: 1300 ng/mL
bioavailability [5]: 3.3%
SMILES: C[C@@H](S[C@H]1CO[C@H](/C=C/C=C/c2ccc(C#N)cc2F)OC1)[C@](O)(Cn1cncn1)c1ccc(F)cc1F [EMBECONAZOLE]

solubility [1]: < 1000 µg/mL
SMILES: C[C@@H](S[C@H]1CO[C@H](/C=C/C=C/c2ccc(C#N)cc2F)OC1)[C@@](Cn1cncn1)(OC(=O)CO)c1ccc(F)cc1F

solubility [1]: < 1000 µg/mL
SMILES: C[C@@H](S[C@H]1CO[C@H](/C=C/C=C/c2ccc(C#N)cc2F)OC1)[C@@](Cn1cncn1)(OC(=O)CN)c1ccc(F)cc1F

solubility [1]: > 10000 µg/mL
bioavailability [5]: 3.3%
SMILES: C[C@@H](S[C@H]1CO[C@H](/C=C/C=C/c2ccc(C#N)cc2F)OC1)[C@@](Cn1cncn1)(OC(=O)C[N+](C)(C)C)c1ccc(F)cc1F.[Cl-]

Activity (Liver microsomes [2]): Active
solubility [1]: > 10000 µg/mL
Activity (Liver microsomes [3]): Active
SMILES: C[C@@H](S[C@H]1CO[C@H](/C=C/C=C/c2ccc(C#N)cc2F)OC1)[C@@](Cn1cncn1)(OC(=O)COC(=O)CCC(=O)[O-])c1ccc(F)cc1F.[Na+]

solubility [1]: < 1000 µg/mL
SMILES: C[C@@H](S[C@H]1CO[C@H](/C=C/C=C/c2ccc(C#N)cc2F)OC1)[C@@](Cn1cncn1)(OC(=O)CCN)c1ccc(F)cc1F
